In ChEMBL document CHEMBL2434934, “Multicomponent synthesis and anticonvulsant activity of monocyclic 2,6-diketopiperazine derivatives” (Med Chem Res, 2013) one finds Activity data, which are given here for nine molecules.

Data set [1] relates to Mus musculus. Put plainly: Anticonvulsant activity in albino mouse assessed as protection against subcutaneous metrazole-induced seizures at 30 mg/kg, ip after 0.5 to 4 hrs. Further details: dose 30 mg/kg. Type of data set: functional, organism-based. A digest of the protocol:
(§1)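 Mice were dosed ip at 30, 100 or 300 mg/kg and tested at two or more time points. Protection meant absence of clonic seizures lasting at least 5 s, scored as number protected/number tested.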

The subject of data set [2] is Mus musculus. The data set is described as follows: Anticonvulsant activity in albino mouse assessed as protection against maximal electroshock-induced seizures at 300 mg/kg, ip after 4 hrs. Type of data set: functional, organism-based. Details: dose 300 mg/kg. A digest of the protocol:
(§2)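 A 0.2 s electrical stimulus of 50 mA was applied to mice through corneal electrodes primed with an electrolyte solution containing an anesthetic. This followed ip dosing at 30, 100 or 300 mg/kg, with testing at two or more time points. Protection meant abolition of the hindlimb tonic extensor component, scored as number protected/number tested.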
In general terms: Protection in the maximal electroshock model is a classic sign of anticonvulsant action.

Data set [3] deals with Mus musculus. The data set is described as follows: Anticonvulsant activity in albino mouse assessed as protection against maximal electroshock-induced seizures at 30 mg/kg, ip after 0.5 to 4 hrs. Type of data set: functional, organism-based. Further details: dose 30 mg/kg. In a few lines:
as §2

Data set [4] deals with Mus musculus. The data set is described as follows: Neurotoxicity in albino mouse at 300 mg/kg, ip after 4 hrs by rotarod test. Type of data set: toxicity, organism-based. Further details: dose 300 mg/kg, route intraperitoneal. The conditions noted are these: in vivo. A digest of the protocol: (§3)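 Mice received the compound ip and were tested at intervals of 0.25 to 4 h after dosing. Neurological impairment was scored as inability to keep equilibrium on a rod rotating at 6 rpm for a given time. The footnotes also record inability to grasp the rod and loss of righting reflex. Results were expressed as number toxic/number tested.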

Data set [5] has as its system Mus musculus. The data set is described as follows: Anticonvulsant activity in albino mouse assessed as protection against subcutaneous metrazole-induced seizures at 300 mg/kg, ip after 0.5 to 4 hrs. Type of data set: functional, organism-based. Details: dose 300 mg/kg. In a few lines:
as §1

The subject of data set [6] is Mus musculus. Put plainly: Anticonvulsant activity in albino mouse assessed as protection against maximal electroshock-induced seizures at 300 mg/kg, ip after 0.5 hrs. Type of data set: functional, organism-based. Further details: dose 300 mg/kg. A digest of the protocol: as §2
The subject of data set [7] is Mus musculus. Put plainly: Anticonvulsant activity in albino mouse assessed as protection against subcutaneous metrazole-induced seizures at 100 mg/kg, ip after 0.5 to 4 hrs. Type of data set: functional, organism-based. Details: dose 100 mg/kg. A digest of the protocol: as §1
Data set [8] deals with Mus musculus. The data set is described as follows: Anticonvulsant activity in albino mouse assessed as protection against maximal electroshock-induced seizures at 100 mg/kg, ip after 0.5 to 4 hrs. Type of data set: functional, organism-based. Details: dose 100 mg/kg. A digest of the protocol:
as §2

Data set [9] deals with Mus musculus. The data set is described as follows: Neurotoxicity in albino mouse at 100 mg/kg, ip after 0.5 to 4 hrs by rotarod test. Details: dose 100 mg/kg, route intraperitoneal. Type of data set: toxicity, organism-based. The settings on record: in vivo. A digest of the protocol:
as §3
On the technique in general: Falling from the rotarod earlier than controls is read as motor impairment.

For data set [10], the system named is Mus musculus. Put plainly: Neurotoxicity in albino mouse at 30 mg/kg, ip after 0.5 to 4 hrs by rotarod test. Type of data set: toxicity, organism-based. Further details: dose 30 mg/kg, route intraperitoneal. The conditions noted are these: in vivo. A digest of the protocol:
as §3

In data set [11] the test system is Mus musculus. Put plainly: Neurotoxicity in albino mouse at 100 mg/kg, ip after 2 hrs by rotarod test. Type of data set: toxicity, organism-based. Details: dose 100 mg/kg, route intraperitoneal. The conditions noted are these: in vivo. A digest of the protocol: as §3
Data set [12] has as its system Mus musculus. The data set is described as follows: Anticonvulsant activity in albino mouse assessed as protection against maximal electroshock-induced seizures at 30 mg/kg, ip after 2 hrs. Type of data set: functional, organism-based. Details: dose 30 mg/kg. In a few lines: as §2
The subject of data set [13] is Mus musculus. Put plainly: Neurotoxicity in albino mouse at 300 mg/kg, ip after 2 hrs by rotarod test. Type of data set: toxicity, organism-based. Further details: dose 300 mg/kg, route intraperitoneal. The settings on record: in vivo. A digest of the protocol:
as §3

Data set [14] has as its system Mus musculus. The data set is described as follows: Anticonvulsant activity in albino mouse assessed as protection against maximal electroshock-induced seizures at 100 mg/kg, ip after 2 hrs. Further details: dose 100 mg/kg. Type of data set: functional, organism-based. In a few lines: as §2
Data set [15] concerns Mus musculus. Put plainly: Neurotoxicity in albino mouse at 30 mg/kg, ip after 2 hrs by rotarod test. Type of data set: toxicity, organism-based. Further details: dose 30 mg/kg, route intraperitoneal. The conditions noted are these: in vivo. In a few lines: as §3
The subject of data set [16] is Mus musculus. Put plainly: Anticonvulsant activity in albino mouse assessed as protection against maximal electroshock-induced seizures at 300 mg/kg, ip after 2 hrs. Type of data set: functional, organism-based. Further details: dose 300 mg/kg. A digest of the protocol:
as §2

Data set [17] deals with Mus musculus. The data set is described as follows: Neurotoxicity in albino mouse at 300 mg/kg, ip after 0.5 hrs by rotarod test. Type of data set: toxicity, organism-based. Further details: dose 300 mg/kg, route intraperitoneal. The settings on record: in vivo. A digest of the protocol: as §3
The test system of data set [18] is Mus musculus. Put plainly: Anticonvulsant activity in albino mouse assessed as protection against 6 Hz psychomotor seizure at 100 mg/kg, ip after 0.5 to 2 hrs. Type of data set: functional, organism-based. Details: dose 100 mg/kg. In a few lines:
(§4)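 Mice given 100 mg/kg ip and tested at intervals between 0.25 and 4 h. A constant-current device delivered corneal stimulation at 32 mA as 0.2 ms monopolar rectangular pulses at 6 Hz for 3 s. Mice were restrained during stimulation, then released into an observation cage. The readout was protection against the psychomotor seizure (stunned posture, forelimb clonus, Straub tail), scored as number protected/number tested.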

Data set [19] deals with Mus musculus. The data set is described as follows: Neurotoxicity in albino mouse at 100 mg/kg, ip after 0.5 to 2 hrs by rotarod test. The settings on record: in vivo. Further details: dose 100 mg/kg, route intraperitoneal. Type of data set: toxicity, organism-based. A digest of the protocol: as §3
The test system of data set [20] is Mus musculus. The data set is described as follows: Anticonvulsant activity in albino mouse assessed as protection against 6 Hz psychomotor seizure at 100 mg/kg, ip after 1 to 4 hrs. Type of data set: functional, organism-based. Details: dose 100 mg/kg. A digest of the protocol:
as §4

The subject of data set [21] is Mus musculus. Put plainly: Neurotoxicity in albino mouse at 100 mg/kg, ip after 0.25 to 4 hrs by rotarod test. Type of data set: toxicity, organism-based. Further details: dose 100 mg/kg, route intraperitoneal. The settings on record: in vivo. In a few lines:
as §3

Data set [22] concerns Mus musculus. Put plainly: Anticonvulsant activity in albino mouse assessed as protection against 6 Hz psychomotor seizure at 100 mg/kg, ip after 0.25 to 0.5 hrs. Type of data set: functional, organism-based. Further details: dose 100 mg/kg. A digest of the protocol:
as §4

Data set [23] has as its system Mus musculus. Put plainly: Neurotoxicity in albino mouse assessed as loss of righting reflex at 300 mg/kg, ip after 0.5 hrs by rotarod test. Type of data set: toxicity, organism-based. Details: dose 300 mg/kg, route intraperitoneal. The settings on record: in vivo. In a few lines:
as §3

Active and inactive are the calls of the source. The rule behind the calls is not given here.

Consider `CC[C@H](C)[C@@H]1N[C@@H](c2ccccc2)C(=O)NC1=O`, for which the outcome in the data set on Mus musculus [1], with Mus musculus [2], in the data set on Mus musculus [3], with Mus musculus [5], with Mus musculus [6] and in the data set with Mus musculus [7] was inactive. Moreover, the outcome with Mus musculus [8] was inactive. Also, the Activity entry in the data set with Mus musculus [4], with Mus musculus [9] and in the data set with Mus musculus [10] was “Non-toxic” throughout.

For the molecule `O=C1CN(Cc2ccccc2)C(c2ccccc2)C(=O)N1` (racemic), the Activity entry with Mus musculus [11], in the data set on Mus musculus [13] and in the data set with Mus musculus [15] was “Non-toxic” throughout. Besides, the result in the data set with Mus musculus [12] and in the data set with Mus musculus [14] was inactive.

As for `O=C1NC(=O)[C@@H](c2ccccc2)N[C@H]1c1ccccc1`, the Activity entry in the data set with Mus musculus [11], in the data set on Mus musculus [13] and with Mus musculus [15] was “Non-toxic” in each case. In addition, the result in the data set on Mus musculus [12], with Mus musculus [16] and in the data set with Mus musculus [14] was inactive.

`CC(C)C[C@@H]1N[C@@H](c2ccccc2)C(=O)NC1=O`: the outcome in the data set with Mus musculus [1], in the data set on Mus musculus [2], in the data set on Mus musculus [3], with Mus musculus [5], with Mus musculus [7] and in the data set with Mus musculus [8] was inactive. In addition, the Activity result in the data set with Mus musculus [4], in the data set with Mus musculus [9] and in the data set on Mus musculus [10] was “Non-toxic” in each case. Besides, the outcome in the data set on Mus musculus [6] was Active.

In the case of `O=C1CN(c2ccccc2)C(c2ccccc2)C(=O)N1` (racemic), the outcome in the data set on Mus musculus [1], in the data set with Mus musculus [2], in the data set on Mus musculus [3], in the data set on Mus musculus [5], in the data set on Mus musculus [6] and in the data set with Mus musculus [7] was inactive. Also, the outcome with Mus musculus [8] was inactive. Moreover, the Activity entry with Mus musculus [4], in the data set on Mus musculus [17], with Mus musculus [9] and with Mus musculus [10] was “Non-toxic” each time.

For `O=C1NC(=O)[C@H](c2ccccc2)N[C@H]1c1ccccc1`, the outcome with Mus musculus [12] and with Mus musculus [18] was inactive. Also, the Activity result in the data set with Mus musculus [13] is reported as “Toxic”; in the data set on Mus musculus [15] it was “Non-toxic”; in the data set on Mus musculus [19], “Non-toxic”. In the data set with Mus musculus [16], the outcome was Active.

In the case of `O=C1NC(=O)[C@H](c2ccccc2)N[C@H]1Cc1ccccc1`, the result in the data set with Mus musculus [1], with Mus musculus [2], in the data set with Mus musculus [3], in the data set with Mus musculus [5], in the data set with Mus musculus [7] and with Mus musculus [8] was inactive. Besides, the Activity result in the data set on Mus musculus [4], with Mus musculus [17], in the data set with Mus musculus [9] and with Mus musculus [10] was “Non-toxic” in each case. The outcome in the data set on Mus musculus [6] was Active.

For the molecule `CC(C)[C@@H]1N[C@@H](c2ccccc2)C(=O)NC1=O`, the result in the data set with Mus musculus [1], in the data set with Mus musculus [2], with Mus musculus [3], with Mus musculus [20], in the data set with Mus musculus [5] and in the data set with Mus musculus [7] was inactive. Besides, the Activity result with Mus musculus [4] is given as “Non-toxic”; in the data set on Mus musculus [21], “Non-toxic”; in the data set with Mus musculus [9], “Non-toxic”; with Mus musculus [10], “Non-toxic”; in the data set with Mus musculus [23], “Toxic”. Moreover, the outcome in the data set on Mus musculus [6] and in the data set on Mus musculus [22] was Active.

Turning to `CC(C)[C@@H]1N[C@H](c2ccccc2)C(=O)NC1=O`, the outcome with Mus musculus [1], in the data set with Mus musculus [2], with Mus musculus [3], with Mus musculus [5], in the data set with Mus musculus [7] and in the data set with Mus musculus [8] was inactive. Also, the Activity entry with Mus musculus [4], in the data set with Mus musculus [9] and in the data set with Mus musculus [10] was “Non-toxic” each time. In the data set with Mus musculus [6], the outcome was Active.
